Experimental data taken from publication PMC8892681 (ACS Omega, 2022).
Entries after “also recorded” stand apart in the source; their conditions may differ. Like-named read-outs stand apart in the source and are kept apart here. One block for each molecule: values may come before it.

Columns and labels:
C. difficile = experiment: MIC by broth microdilution against C. difficile; assay type: cell-based, Clostridioides difficile
VREfm [1] = experiment: MIC by broth microdilution against E. faecium; assay type: cell-based, Enterococcus faecium; conditions: for fold loss in activity against E. faecium: compared with analogue 1
[2] = Pharmacokinetics and urinary/faecal recovery after oral administration in rats; assay type: in vivo, Sprague Dawley rats; conditions: 30 mg/kg; for AUC(0-inf) / Cmax / Tmax / half-life: male, Sprague Dawley, rat, plasma, po; for % dose in urine (0–48 h): unchanged compound, male Sprague Dawley rats, oral, mean ± SD n = 3
[3] = system: E. faecium strain Aus0085; experiment: Time-kill assay against E. faecium; assay type: cell-based, Enterococcus faecium
human erythrocytes [4] = experiment: Haemolysis assay; assay type: cell-based; conditions: 1 h, 37 °C
Summary of the method: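 Human whole blood collected in K2-EDTA and pelleted at 500 g for 5 min. RBCs washed twice in saline and once in PBS, then diluted 1:50 in PBS. Test compound made at 20× in DMSO and added 1:20 (final 0.125−128 mg/L). Incubated 1 h at 37 °C. Controls were DMSO vehicle and 1% (v/v) Triton X-100. After centrifugation at 500g, supernatant A450 was read. Three biological replicates.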

[5] = system: C. difficile strain EDN0008; experiment: Time-kill assay against C. difficile; assay type: cell-based, Clostridioides difficile
Caco-2 cell monolayers = experiment: Caco-2 cell permeability; assay type: in vitro ADME
VREfm [6] = conditions: range of clinically relevant E. faecium strains; cited from earlier work
HepG2 = conditions: cited from earlier work
human erythrocytes [7] = conditions: cited from earlier work
Caco-2 cell permeability = assay type: in vitro ADME; conditions: human, Caco-2, pH 7.4
[8] = exposure to 4 μg/mL, up to 48 h

Molecule: CC(CN)c1ccc(Oc2ccc(-c3noc(-c4ccc(O)cc4)n3)cc2)cc1.Cl (racemic) [15f, (RS)-4-(3-(4-(4-(1-Aminopropan-2-yl)phenoxy)phenyl)-1,2,4-oxadiazol-5-yl)phenol Hydrochloride]
fold loss in potency against C. difficile (C. difficile; compared with the ethyl linker 15e): 5 fold

Molecule: O=C(O)CCc1ccc(Oc2ccc(-c3noc(-c4ccc(O)cc4)n3)cc2)cc1 [9g, 3-(4-(4-(5-(4-Hydroxyphenyl)-1,2,4-oxadiazol-3-yl)phenoxy)phenyl)propanoic Acid]
fold loss in potency against C. difficile (C. difficile; 4 position versus same substituent at 2 and 3 positions / analogue 1): 4 fold

Molecule: Cl.NCc1ccccc1Oc1ccc(-c2noc(-c3ccc(O)cc3)n2)cc1 [15a, 4-(3-(4-(2-(Aminomethyl)phenoxy)phenyl)-1,2,4-oxadiazol-5-yl)phenol Hydrochloride]
fold loss in activity against E. faecium (VREfm [1]): 4 fold

Molecule: Cl.NCCc1ccccc1Oc1ccc(-c2noc(-c3ccc(O)cc3)n2)cc1 [15b, 4-(3-(4-(2-(2-Aminoethyl)phenoxy)phenyl)-1,2,4-oxadiazol-5-yl)phenol Hydrochloride]
fold loss in activity against E. faecium (VREfm [1]): 4 fold

Molecule: Cl.NCc1ccc(Oc2ccc(-c3noc(-c4ccc(O)cc4)n3)cc2)cc1 [15d, 4-(3-(4-(4-(Aminomethyl)phenoxy)phenyl)-1,2,4-oxadiazol-5-yl)phenol Hydrochloride]
fold loss in activity against E. faecium (VREfm [1]): 2 fold

AUC(0-inf) [2]: 0.9 ± 0.22 µM·h | Cmax [2]: 160 ± 38 nM | Tmax [2]: 2.5 h | half-life [2]: 2 ± 0.3 h | % dose in urine (0–48 h) [2]: 0.08 ± 0.03%
Molecule: Cl.NCCc1ccc(Oc2ccc(-c3noc(-c4ccc(O)cc4)n3)cc2)cc1 [15e, 4-(3-(4-(4-(2-Aminoethyl)phenoxy)phenyl)-1,2,4-oxadiazol-5-yl)phenol Hydrochloride]
fold loss in activity against E. faecium (VREfm [1]): 2 fold | time to 100% kill of VREfm ([3]; 4 μg/mL): ≤ 24 h | time to 100% kill of VREfm ([3]; 8 μg/mL (2× MIC of 15e)): ≤ 1 h | regrowth of VREfm in time-kill assay [3, 8]: remained undetectable | regrowth of VREfm in time-kill assay ([3]; exposure to 8 μg/mL): no rebounding growth observed | concentration leading to substantial levels of haemolysis (human erythrocytes [4]): ≥ 64 µg/mL | time to 100% kill of C. difficile [5]: ≤ 3 h

Molecule: Cl.NCCCc1ccc(Oc2ccc(-c3noc(-c4ccc(O)cc4)n3)cc2)cc1 [15h, 4-(3-(4-(4-(3-Aminopropyl)phenoxy)phenyl)-1,2,4-oxadiazol-5-yl)phenol Hydrochloride]
fold increase in activity against E. faecium (VREfm [1]; propylamine versus ethylamine linker (15e)): 2 fold

AUC(0-inf) [2]: 0.28 ± 0.27 µM·h | Cmax [2]: 39 ± 46 nM | Tmax [2]: 2.8 ± 2 h | half-life [2]: 5.3 ± 2.1 h | % dose in urine (0–48 h) [2]: 0.06 ± 0.03%
Molecule: C[N+](C)(C)CCc1ccc(Oc2ccc(-c3noc(-c4ccc(O)cc4)n3)cc2)cc1.[I-] [26a, 2-(4-(4-(5-(4-Hydroxyphenyl)-1,2,4-oxadiazol-3-yl)phenoxy)phenyl)-N,N,N-trimethylethan-1-aminium Iodide]
permeability across Caco-2 cell monolayer (in words) (Caco-2 cell monolayers; not detected in acceptor chamber, fully recovered in donor chamber): complete impermeability; also recorded: no detectable permeability | fold decrease in activity against E. faecium (VREfm [1]; compared with the primary amine 15e): 2 fold

C. difficile MIC (C. difficile; broth microdilution, 48 h anaerobic, biological triplicate): 2 µg/mL
Molecule: CN[C@H](CC(C)C)C(=O)N[C@H]1C(=O)N[C@@H](CC(N)=O)C(=O)N[C@H]2C(=O)N[C@H]3C(=O)N[C@H](C(=O)N[C@H](C(=O)O)c4cc(O)cc(O)c4-c4cc3ccc4O)[C@H](O)c3ccc(c(Cl)c3)Oc3cc2cc(c3O[C@@H]2O[C@H](CO)[C@@H](O)[C@H](O)[C@H]2O[C@H]2C[C@](C)(N)[C@H](O)[C@H](C)O2)Oc2ccc(cc2Cl)[C@H]1O [Vancomycin, vancomycin, reference compound]
killing activity in time-kill assay ([5]; C. difficile EDN0008, 1 at ≥2 × MIC (12–48 μg/mL), vancomycin 8 μg/mL): bacteriostatic activity

Molecule: Oc1ccc(-c2nc(-c3ccc(Oc4ccccc4)cc3)no2)cc1 [compound 1, 4-(3-(4-Phenoxyphenyl)-1,2,4-oxadiazol-5-yl)phenol]
E. faecium MIC90 (VREfm [6]): 2 µg/mL | time to 100% kill of VREfm ([3]; 4 μg/mL): ≤ 24 h | time to 100% kill of VREfm ([3]; 8 μg/mL (2× MIC of 15e)): ≤ 1 h | regrowth of VREfm in time-kill assay [3, 8]: rebounding growth of VREfm was observed after 48 h | regrowth of VREfm in time-kill assay ([3]; exposure to 8 μg/mL): no rebounding growth observed | HepG2 viability (HepG2; at concentrations higher than 2 μg/mL): reduced viability | toxicity against HepG2 (HepG2; at the E. faecium MIC90 (2 μg/mL)): not toxic | concentration leading to haemolysis in human erythrocytes (human erythrocytes [7]): > 64 µg/mL | killing activity in time-kill assay [5]: rapid bactericidal activity

Papp A→B at 120 min (Caco-2 cell permeability): 42 ± 2.5 ×10⁻⁶ cm/s
Molecule: CC(C)NCC(O)COc1cccc2ccccc12 (centres unmarked) [propranolol]

Papp A→B at 120 min (Caco-2 cell permeability): 1.6 ± 0.13 ×10⁻⁶ cm/s | Papp B→A at 120 min (Caco-2 cell permeability): 12 ± 2.7 ×10⁻⁶ cm/s | efflux ratio at 120 min (Caco-2 cell permeability): 7.3
Molecule: COC(=O)c1ccccc1-c1c2ccc(=N)cc-2oc2cc(N)ccc12 [rhodamine 123]

Papp (Caco-2 cell monolayers; low permeability marker, acceptor solution): < 1 10^–6 cm/s
Molecule: lucifer yellow
